In ChEMBL document CHEMBL1156767, “Indol-3-ylcycloalkyl ketones: effects of N1 substituted indole side chain variations on CB(2) cannabinoid receptor activity” (J Med Chem, 2010):

Legend:
[1] = target: Cannabinoid receptor 1 (Rattus norvegicus) (UniProt P20272); test: Agonist activity at rat CB1 receptor assessed as inhibition of forskolin-induced cAMP production by cell based assay relative to CP-55940; type: functional; set-up: scale not given: the % may be the effect or the level left
Outline: (§1)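 Cyclase assay on cell suspensions (HitHunter cAMP kit): varying test ligand concentrations or CP-55,940 positive control incubated 20 min at 37 °C with a fixed forskolin concentration (lower for rat CB2 than for human CB2 and rat CB1) in D-PBS with 0.01% BSA. Lysis buffer was then added and luminescence read. Response is given as percent of the CP-55,940 response.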

Cannabinoid receptor 2 [2] = target: T1, Cannabinoid receptor 2 (Rattus norvegicus, UniProt Q9QZN9); test: Agonist activity at rat CB2 receptor assessed as inhibition of forskolin-induced cAMP production by cell based assay; type: functional
T1 sequence (Q9QZN9 whole entry): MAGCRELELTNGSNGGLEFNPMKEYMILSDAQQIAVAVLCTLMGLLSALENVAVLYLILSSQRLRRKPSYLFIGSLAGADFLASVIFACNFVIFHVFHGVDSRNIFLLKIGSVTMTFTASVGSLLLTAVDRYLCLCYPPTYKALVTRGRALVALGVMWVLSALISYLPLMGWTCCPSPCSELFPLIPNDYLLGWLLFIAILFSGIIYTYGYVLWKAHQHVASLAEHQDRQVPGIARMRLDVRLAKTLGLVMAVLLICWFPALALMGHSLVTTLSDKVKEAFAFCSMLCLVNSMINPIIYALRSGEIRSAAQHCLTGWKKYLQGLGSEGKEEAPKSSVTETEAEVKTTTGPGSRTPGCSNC

[3] = target: T2, Cannabinoid receptor 2 (Rattus norvegicus) (UniProt Q9QZN9); test: Agonist activity at rat CB2 receptor assessed as inhibition of forskolin-induced cAMP production by cell based assay relative to CP-55940; type: functional; set-up: concentration or dose not given beside the values; outline: as §1
T2 sequence (whole entry): T1 sequence (Q9QZN9 whole entry)

Cannabinoid receptor 1 [4] = target: T3, Cannabinoid receptor 1 (Homo sapiens, UniProt P21554); test: Displacement of [3H]CP-55940 from human recombinant CB1 receptor expressed in CHO cells; type: cell-based
T3 sequence (P21554 whole entry): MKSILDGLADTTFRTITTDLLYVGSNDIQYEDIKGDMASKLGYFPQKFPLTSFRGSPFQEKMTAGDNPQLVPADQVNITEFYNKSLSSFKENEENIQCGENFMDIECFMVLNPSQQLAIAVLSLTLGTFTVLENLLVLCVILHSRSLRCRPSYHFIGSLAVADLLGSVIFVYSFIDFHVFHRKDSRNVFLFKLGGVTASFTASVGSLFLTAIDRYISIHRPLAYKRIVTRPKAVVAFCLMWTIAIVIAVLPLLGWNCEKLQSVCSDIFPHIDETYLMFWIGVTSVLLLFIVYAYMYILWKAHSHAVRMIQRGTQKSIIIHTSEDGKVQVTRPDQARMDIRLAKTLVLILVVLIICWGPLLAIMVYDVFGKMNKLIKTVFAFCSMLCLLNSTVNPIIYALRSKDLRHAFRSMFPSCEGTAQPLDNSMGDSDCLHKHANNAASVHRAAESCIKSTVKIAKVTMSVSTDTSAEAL

Cannabinoid receptor 2 [5] = target: T4, Cannabinoid receptor 2 (Homo sapiens, UniProt P34972); test: Agonist activity at human recombinant CB2 receptor expressed in HEK293 cells assessed as inhibition of forskolin-induced cAMP production relative to CP-55940; type: functional, cell-based; set-up: scale not given: the % may be the effect or the level left; outline: as §1
T4 sequence (P34972 whole entry): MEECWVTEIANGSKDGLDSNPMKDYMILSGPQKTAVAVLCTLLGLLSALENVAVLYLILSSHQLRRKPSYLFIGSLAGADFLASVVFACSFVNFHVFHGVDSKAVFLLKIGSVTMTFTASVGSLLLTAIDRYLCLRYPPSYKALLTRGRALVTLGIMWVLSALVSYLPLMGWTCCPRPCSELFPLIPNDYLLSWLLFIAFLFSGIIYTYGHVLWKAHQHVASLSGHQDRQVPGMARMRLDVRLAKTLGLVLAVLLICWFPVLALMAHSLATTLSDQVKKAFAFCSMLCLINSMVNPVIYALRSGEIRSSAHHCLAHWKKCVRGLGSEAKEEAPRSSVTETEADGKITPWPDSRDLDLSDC

Cannabinoid receptor 2 [6] = target: T4, Cannabinoid receptor 2; test: Agonist activity at human recombinant CB2 receptor expressed in HEK293 cells coexpressing Galphaq/o5 assessed as calcium mobilization by FLIPR assay relative to CP-55940; type: functional, cell-based
Outline: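 HEK cells stably coexpressing human CB2 and chimeric Gαq/o5 were seeded at 75 000 cells/well the day before and loaded with no-wash calcium dye. […] Mean ± SEM, ≥3 experiments in duplicate.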

Cannabinoid receptor 2 [7] = target: T4, Cannabinoid receptor 2; test: Agonist activity at human recombinant CB2 receptor expressed in HEK293 cells assessed as inhibition of forskolin-induced cAMP production; type: functional, cell-based
Cannabinoid receptor 1 [8] = target: T3, Cannabinoid receptor 1; test: Agonist activity at human recombinant CB1 receptor expressed in CHO cells assessed as inhibition of forskolin-induced cAMP production; type: functional, cell-based
Homo sapiens = organism: Homo sapiens; test: Selectivity ratio of Ki for human recombinant CB1 receptor to Ki for human recombinant CB2 receptor
Outline: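 Membranes were from HEK cells stably expressing human CB2 and CHO cells stably expressing human CB1. Competition was run against 0.5 nM [3H]CP-55,940 in 50 mM Tris-HCl pH 7.4, 2.5 mM EDTA, 5 mM MgCl2, 0.05% fatty-acid-free BSA, for 90 min at 30 °C, then filtered. Nonspecific binding was set with 10 μM unlabeled CP-55,940. Ki came from one-site fits. Mean ± SEM, ≥3 experiments in duplicate.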

Cannabinoid receptor 2 [9] = target: T4, Cannabinoid receptor 2; test: Displacement of [3H]CP-55940 from human recombinant CB2 receptor expressed in HEK293 cells; type: cell-based; conditions: read-out: Ki
Cannabinoid receptor 1 [10] = target: Cannabinoid receptor 1 (Rattus norvegicus, UniProt P20272); test: Agonist activity at rat CB1 receptor assessed as inhibition of forskolin-induced cAMP production by cell based assay; type: functional
Chain of Cannabinoid receptor 1 (Rattus norvegicus, UniProt P20272) (P20272 whole entry): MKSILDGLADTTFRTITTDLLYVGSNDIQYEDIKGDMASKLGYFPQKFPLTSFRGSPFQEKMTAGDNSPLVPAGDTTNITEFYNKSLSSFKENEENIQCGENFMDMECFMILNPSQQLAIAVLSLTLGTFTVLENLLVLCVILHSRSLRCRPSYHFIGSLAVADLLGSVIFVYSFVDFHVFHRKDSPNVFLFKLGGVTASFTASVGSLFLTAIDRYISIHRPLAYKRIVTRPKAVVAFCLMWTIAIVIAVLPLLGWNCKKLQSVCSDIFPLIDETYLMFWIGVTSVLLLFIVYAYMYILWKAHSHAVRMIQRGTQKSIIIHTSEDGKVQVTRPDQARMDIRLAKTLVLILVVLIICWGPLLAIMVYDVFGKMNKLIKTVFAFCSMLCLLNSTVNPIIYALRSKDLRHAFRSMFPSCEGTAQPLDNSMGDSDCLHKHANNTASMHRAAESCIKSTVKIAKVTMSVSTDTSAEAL

Cannabinoid receptor 2 [11] = target: T4, Cannabinoid receptor 2; test: Agonist activity at human recombinant CB2 receptor expressed in HEK293 cells coexpressing Galphaq/o5 assessed as calcium mobilization by FLIPR assay; type: functional, cell-based
Outline: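 HEK cells stably coexpressing human CB2 and chimeric Gαq/o5 were seeded at 75 000 cells/well the day before and loaded with no-wash calcium dye. Mean ± SEM, ≥3 experiments in duplicate.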

Chain of Cannabinoid receptor 1 (Rattus norvegicus) (P20272 whole entry): as above

| Compound | Activity [1] [%] | EC50 (Cannabinoid receptor 2 [2]) [nM] | Activity [3] [%] | Ki (Cannabinoid receptor 1 [4]; read-out: Ki) [nM] | Ki (Cannabinoid receptor 1 [4]; read-out: pKi (converted)) [nM] | Activity (Cannabinoid receptor 2 [5]) [%] | Activity (Cannabinoid receptor 2 [6]) [%] | EC50 (Cannabinoid receptor 2 [7]) [nM] | EC50 (Cannabinoid receptor 1 [8]) [nM] | Ratio Ki (Homo sapiens) | Ki (Cannabinoid receptor 2 [9]) [nM] | EC50 (Cannabinoid receptor 1 [10]) [nM] | EC50 (Cannabinoid receptor 2 [11]) [nM] |
| --- | --- | --- | --- | --- | --- | --- | --- | --- | --- | --- | --- | --- | --- |
| CC1(C)C(C(=O)c2cn(CCCCO)c3ccccc23)C1(C)C | 113 | 4.4 | 104 | > 5600 | > 5620 | 100 | 105 | 2.1 | 1880 | > 2500 | 2.2 | 2080 | 8 |
| CC1(C)C(C(=O)c2cn(CC3CCOCC3)c3ccccc23)C1(C)C | 91 | 0.17 | 93 | – | – | 103 | – | 2.7 | – | – | – | – | – |
| CC1(C)C(C(=O)c2cn(CCN3CCOCC3)c3ccccc23)C1(C)C | 97 | 1.6 | 70 | – | – | 78 | – | 0.52 | – | – | 4.6 | 248 | 16 |
| Cc1c(C(=O)c2cccc3ccccc23)c2cccc3c2n1[C@H](CN1CCOCC1)CO3 | 108 | – | 46 | – | – | – | – | – | – | – | – | – | – |
| CC1(C)C(C(=O)c2cn(CCN3CCOC3=O)c3ccccc23)C1(C)C | – | 0.07 | 99 | 350 | – | 114 | 81 | 0.97 | 3590 | 1940 | 0.18 | – | 2 |
